Bioassay records as filed in PubChem.
rCAG binder: molecules binding r(CAG) RNA repeats; inhibition, % at 3 µM; 370,000 tested, 1.3% active; AID 651821; r(CAG) RNA repeat, TO-PRO-1 dye displacement fluorescence;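 active means inhibition above the plate cutoff, the mean of all test compounds on that plate plus 3 SD, cut at about 35% in these data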;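 further: 0% = DMSO alone and 100% = 100 µM mitoxantrone as full dye displacement; higher means more dye released from RNA so lower well fluorescence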
TCR-CD3 inh: blocks the human TCR-CD3 interaction; TAMRA-labeled TCR probe fluorescence, biochemical; 360,000 tested, 0.37% active; AID 651800; inhibition, % at 9.4 µM; in the data active means inhibition above about 19%;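 further: recombinant mutant TCR 2C K166C tagged with TAMRA read by polarization; 0% = receptor in buffer alone and 100% = receptor with positive control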
PRMT1 FP inh: PRMT1 (human) inhibition, primary screen. recombinant PRMT1, activity-based probe fluorescence polarization. inhibition, % at 2.79 µM. 370,000 tested, 1.3% active. AID 652257;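 active means inhibition above about 21% made by adding two undisclosed values, limit read from the data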
Target sequence (Q99873 whole entry, looked up): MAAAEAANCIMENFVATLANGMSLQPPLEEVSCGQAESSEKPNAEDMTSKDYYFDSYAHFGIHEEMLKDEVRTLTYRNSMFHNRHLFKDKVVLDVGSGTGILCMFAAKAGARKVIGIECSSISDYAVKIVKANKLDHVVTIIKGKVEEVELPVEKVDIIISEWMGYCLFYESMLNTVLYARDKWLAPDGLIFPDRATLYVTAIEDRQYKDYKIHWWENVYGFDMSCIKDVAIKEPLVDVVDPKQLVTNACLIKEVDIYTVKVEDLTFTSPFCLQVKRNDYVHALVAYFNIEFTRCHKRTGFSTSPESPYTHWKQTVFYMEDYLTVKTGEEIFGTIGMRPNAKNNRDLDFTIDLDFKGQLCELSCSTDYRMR
HTRA1 inh: blocks human HTRA1 serine peptidase | Q92743 | recombinant HTRA1, FP-rhodamine activity-based probe, fluorescence polarization | inhibition, % at 5.96 µM | 340,000 tested, 0.5% active; in the data active means inhibition above about 36%;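 further: 0% = enzyme with DMSO and 100% = wells lacking enzyme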
mABHD4 FP: inhibits mouse alpha/beta hydrolase domain 4; purified mABHD4, FP-Rh probe fluorescence polarization; Q8VD66; inhibition, % at 8.92 µM; 370,000 tested, 0.54% active;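 active means inhibition exceeding the mean over every tested compound plus 3 SD, cut at about 30% in these data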;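 further: 0% = plate median of compound wells and 100% = S159A mutant with DMSO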
Target sequence (Q8VD66 whole entry, looked up, the tested form may be a part): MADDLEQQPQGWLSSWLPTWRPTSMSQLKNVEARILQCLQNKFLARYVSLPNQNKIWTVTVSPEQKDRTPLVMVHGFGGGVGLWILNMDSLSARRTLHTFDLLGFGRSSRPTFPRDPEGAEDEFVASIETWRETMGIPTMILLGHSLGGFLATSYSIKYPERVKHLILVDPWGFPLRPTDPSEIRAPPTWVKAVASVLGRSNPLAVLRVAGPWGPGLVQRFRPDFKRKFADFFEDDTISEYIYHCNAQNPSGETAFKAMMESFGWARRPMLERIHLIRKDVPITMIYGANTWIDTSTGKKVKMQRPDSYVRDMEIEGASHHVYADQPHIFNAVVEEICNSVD
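Assay system: Wild-type mouse ABHD4 protein | Medium: HEPES pH 7.0 buffer, 150 mM NaCl, 0.01% Pluronic F-127 | Incubation: Enzyme–compound pre-incubation 45 min, then probe 60 min, both 25 °C | Technique: Fluorescence polarization with parallel and perpendicular emission, 525/598 nm | Evaluation: % inhibition of FP-Rh probe binding versus controls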
SIAE primary: blocks human sialic acid acetylesterase; Q9HAT2; SIAE FP-Rh probe binding, fluorescence polarization; inhibition, % at 9.66 µM; 370,000 tested, 0.69% active; AID 1053197;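 active means inhibition above a cutoff: mean of compounds within the control limits plus 3 SD of those, cut at about 17% in these data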;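 further: 0% = plate median of compound wells and 100% = probe without SIAE protein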
rCAG binder conf: r(CAG) RNA repeat binding, confirmation; TO-PRO-1 dye displacement fluorescence; shares compounds with rCAG binder; inhibition, % at 3 µM; AID 652065; 4,300 tested, 70% active;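 active means inhibition above a per-plate cutoff, the mean inhibition of sample wells plus 3 SD, cut at about 35% in these data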;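 further: loss of TO-PRO-1 fluorescence as compound displaces dye from 1x1 AA loop RNA; 0% = DMSO only wells and 100% = 100 µM mitoxantrone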
dCAG dye counter: DNA CAG dye complex inhibition counter-screen; shares compounds with rCAG binder; d(CAG) DNA oligo TO-PRO-1 dye displacement, fluorescence; inhibition, % at 3 µM; 4,300 tested, 94% active;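 active means inhibition above its plate's cutoff, the mean test-well inhibition plus 3 SD, cut at about 4.8% in these data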;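 further: 0% = DNA dye mix with DMSO and 100% = 100 µM mitoxantrone; hits displace the dye from DNA and so lower well fluorescence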
* hit, by the source's call; · = no result given. Only some compounds are listed: those with a hit (about 3.5% of all), similar ones and a draw of the others.

SMILES | rCAG binder | TCR-CD3 inh | PRMT1 FP inh | HTRA1 inh | mABHD4 FP | SIAE primary | rCAG binder conf | dCAG dye counter
NC1=NC(=O)C(=Cc2ccccc2)S1 | 3.0 | -0.3 | 4.0 | 3.4 | 6.9 | 1.0 | · | ·
c1cc2ccn(CC3CC3)c2cc1-c1ccc2ccn(CC3CC3)c2c1 | 6.4 | · | -1.3 | · | 27.9 | -5.7 | · | ·
CCCCN1CC(C(=O)NCc2ccc(C)cc2)CC1=O (stereo unspecified) | 46.5* | -6.5 | 1.7 | 0.5 | -5.8 | -0.2 | 0.3 | -1.2
Cn1cccc1CC(=O)NNC(=S)Nc1ccc(F)cc1 | 8.6 | 6.1 | 3.7 | 6.5 | 9.0 | 0.8 | · | ·
Cc1c(-n2c(O)c(C3=c4ccccc4=NC3=O)sc2=O)c(=O)n(-c2ccccc2)n1C | -0.9 | 4.2 | 3.0 | -0.8 | 6.8 | 5.0 | · | ·
CCOc1cc(/C=C2\SC(=N)N(c3nccs3)C2=O)ccc1OCCN1CCOCC1 | 38.5* | -6.8 | -3.0 | -2.5 | 2.7 | -13.2 | 36.6* | 10.8*
CC(C)(C)c1ccc(-c2nnc3n2N=C(c2ccc(Cl)cc2)CS3)cc1 | 2.9 | · | 5.2 | · | 1.1 | 2.0 | · | ·
COc1ccc(NC(=S)N(Cc2ccc(Cl)cc2)Cc2ccc(C(=O)O)cc2)cc1Cl | 59.5* | 3.9 | -1.9 | -40.5 | -5.8 | 5.8 | 60.4* | 21.4*
Cc1cc(NS(=O)(=O)c2ccc(NC(=S)NC(=O)c3ccc(Br)cc3)cc2)no1 | 57.2* | -1.6 | -0.9 | -13.4 | -5.8 | -4.0 | 46.9* | 16.4*
CCc1nnc(NS(=O)(=O)c2ccc(N/C=C\C(=O)c3cccc4ccccc34)cc2)s1 | 81.0* | 2.7 | -1.7 | -47.5 | -50.8 | 0.8 | 81.8* | 53.6*
O=S(=O)(Nc1nc2ccccc2nc1NCC1CCCO1)c1cc(Cl)ccc1Cl (stereo unspecified) | 70.6* | 3.3 | -6.1 | -0.9 | -2.3 | -3.5 | 48.7* | 14.4*
O=C(O)c1c2c(nc3ccc(S(=O)(=O)N4CCC(C(=O)NCc5ccc(Cl)cc5)CC4)cc13)CCCC2 | 42.2* | 2.2 | 3.1 | 2.5 | 8.8 | 4.8 | 40.4* | 13.1*
CCCCOc1ccc(S(=O)(=O)NC(=O)C2(C)CCN2C(=O)Cc2ccccc2Cl)cc1 (stereo unspecified) | 43.5* | 1.8 | -2.2 | · | 2.4 | -1.1 | 37.9* | 9.1*
O=C(Nc1nc2ncccn2c1-c1ccccc1)C1CC1 | 1.7 | · | 2.4 | · | -0.6 | 0.1 | · | ·
CCCN1C(=O)/C(=C/c2ccccc2OCc2ccc(C(=O)O)cc2)NC1=S | 39.1* | -3.4 | 0.6 | -19.4 | -29.7 | -13.4 | 34.5 | 8.1*
Cc1ccc(SCC(=O)Nc2ccc(S(=O)(=O)Nc3nccs3)cc2)cc1 | 48.7* | 6.5 | -1.8 | -7.7 | -4.7 | -6.5 | 50.2* | 14.6*
Cc1ccc(Cc2cnc(N3C(=N)SC(C)C3=O)s2)cc1 (stereo unspecified) | 9.8 | -0.1 | 3.7 | -1.6 | -1.4 | -0.7 | · | ·
C=CCN1[C@H](CO)[C@H](c2ccccc2)[C@@H]1C#N | 3.6 | · | 5.6 | · | 7.6 | -4.6 | · | ·
CC(C)CCN1C(=O)c2ccc(C(=O)Nc3ccc(O)cc3C(=O)O)cc2C1=O | 98.1* | -3.0 | -4.3 | 7.5 | 17.2 | -10.2 | 84.2* | 51.4*
COc1ccccc1/C=C1\SC(=S)N(NS(=O)(=O)c2ccc(C)cc2)C1=O | 77.9* | 2.7 | 3.5 | -24.5 | 1.2 | -11.3 | 68.9* | 33.2*
O=C(Nc1ccc(C(O)(C(F)(F)F)C(F)(F)F)cc1)c1ccc(F)cc1F | · | · | -1.1 | · | -23.2 | -5.1 | · | ·
Cc1cc(C)cc(NC(=S)N(Cc2ccc(Cl)cc2)Cc2ccc(C(=O)O)cc2)c1 | 49.1* | 3.5 | -0.8 | -31.1 | 5.9 | -3.5 | 65.1* | 28.9*
Cc1ccc(-n2c(SCC(=O)Nc3ccc(OCc4ccccc4)cc3)nnc2-c2ccco2)cc1 | 6.6 | · | -5.2 | · | -3.9 | 2.7 | · | ·
Cc1ccc(NC(=O)Cc2cccc(OC(F)(F)F)c2)c(S(=O)(=O)N2CCOCC2)c1 | -0.9 | · | 3.5 | · | 3.8 | 1.0 | · | ·
CC1(C(=O)NS(=O)(=O)c2ccc(Cl)cc2)CCN1C(=O)CCc1ccc(Cl)cc1Cl (stereo unspecified) | 52.5* | -1.9 | 3.3 | · | -5.8 | 2.5 | 49.4* | 12.5*
SMILES | rCAG binder | TCR-CD3 inh | PRMT1 FP inh | HTRA1 inh | mABHD4 FP | SIAE primary | rCAG binder conf | dCAG dye counter
CCC(=O)N1CCc2cc(Br)c(S(=O)(=O)N3CCC(C(=O)NC(C)(C)C)CC3)cc21 | 1.8 | · | 1.4 | · | -1.8 | 12.5 | · | ·
CC1(C(=O)NS(=O)(=O)c2cccc(Cl)c2)CCN1C(=O)C1(c2ccc(Cl)cc2)CCC1 (stereo unspecified) | 61.2* | -2.9 | 0.2 | · | -2.3 | -7.9 | 67.5* | 18.0*
COc1cccc(/C=C/C(=O)c2ccc(NC3=NCCCS3)cc2)c1 | -2.9 | 10.4 | 1.3 | -29.7 | 13.6 | 5.1 | · | ·
CCOC(=O)C1=C(C)Nc2ccccc2N/C1=N\S(=O)(=O)c1ccc(Cl)cc1 | 35.2* | -7.2 | -3.2 | 1.1 | -9.1 | -4.9 | 26.7 | 4.9*
O=C(O)CC(Cc1ccc(Cl)cc1)C(=O)Nc1cc(Cl)ccc1Cl (stereo unspecified) | 40.2* | -5.1 | -6.6 | -14.4 | -9.1 | -8.4 | 27.4 | 4.2
COc1cc(/C=C2\SC(=O)N(c3ccccc3Cl)C2=O)cc([N+](=O)[O-])c1O | 55.4* | -7.9 | 8.0 | 3.7 | 7.0 | -1.7 | 57.7* | 18.2*
COc1ccc(CN2c3ccccc3C(=O)CS2(=O)=O)cc1OC | 35.5* | -3.1 | -2.4 | · | -21.3 | -4.7 | 12.7 | 6.5*
CCC[C@H]1[C@@H](NC(=O)C2CCCCC2)CC[C@@]23CCCN2C(=O)CCC[C@@H]13 | · | · | 2.2 | · | 5.2 | -22.3 | · | ·
CCOC(=O)C1=C(C)N=c2s/c(=C\c3cccn3C)c(=O)n2C1c1cccc(OC)c1OC (stereo unspecified) | 5.8 | -0.4 | -0.1 | -4.0 | -4.4 | 3.0 | · | ·
Cc1cc(NS(=O)(=O)c2ccc(NC(=O)C(C)Oc3ccc(C(C)C)cc3)cc2)no1 (stereo unspecified) | 47.4* | -5.2 | 6.9 | -4.5 | -21.3 | 1.6 | 48.6* | 16.5*
CCCCOc1ccc(S(=O)(=O)NC(=O)C2(C)CCN2C(=O)CCc2ccccc2)cc1 (stereo unspecified) | 39.4* | 3.4 | -2.0 | · | 1.9 | 10.2 | 32.5 | 7.2*
Cc1cc(NS(=O)(=O)c2ccc(NC(=O)C(c3ccccc3)c3ccccc3)cc2)no1 | 58.8* | 15.3 | 0.3 | -15.8 | -13.6 | 2.1 | 47.3* | 17.8*
